Screening results deposited in PubChem by Broad Institute.
ERAP1 inh = blocks human ERAP1 aminopeptidase activity | AID 652197 | inhibition, % at 10.7 µM | hit rate 0.15% among 340,000 | recombinant ERAP1, Leu-AMC fluorescence, 60 min | Q9NZ08;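 active means mean replicate inhibition of at least 30%, or all replicates individually reaching that 30% level; inactive means mean below 30% and not every replicate reaching it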
S100A4 inh HTS = blocks human S100A4 binding to myosin IIA peptide | P26447 | S100A4/TAMRA-MyoIIA peptide fluorescence polarization | inhibition, % at 10.7 µM | hit rate 0.14% among 360,000 | AID 652163;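 active means mean inhibition of at least 70% across replicates, with every replicate also reaching that level; inconclusive means mean inhibition reaches 70% but some replicates fall short; inactive means mean inhibition below 70%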
Target sequence (P26447 whole entry, looked up): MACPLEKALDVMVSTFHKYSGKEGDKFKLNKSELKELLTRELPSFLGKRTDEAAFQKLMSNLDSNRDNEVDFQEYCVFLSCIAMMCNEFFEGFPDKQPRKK
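Compound dosing: one dose per compound; test system: human S100A4 monomer with TAMRA-labelled myosin IIA peptide; probe or stimulus: TAMRA-labelled myosin IIA heavy-chain peptide probe, 5 nM; medium: HEPES buffer with Ca2+, pH 7.2; schedule: 5 min incubation before reading; benchmarks: neutral control DMSO, positive control TFP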
MLL AF4-AF9 inh = MLL-AF4/AF9 protein interaction inhibition. AID 651704. P42568. inhibition, % at 10 µM. hit rate 0.47% among 350,000. AlphaScreen, biotin-AF4 peptide binding to FLAG-AF9;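 active means every replicate reaching a set inhibition limit, whatever the replicate mean, cut at about 25% in these data; inconclusive means mean inhibition reaches that limit but some replicates miss it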
Target sequence (P42568 whole entry, looked up): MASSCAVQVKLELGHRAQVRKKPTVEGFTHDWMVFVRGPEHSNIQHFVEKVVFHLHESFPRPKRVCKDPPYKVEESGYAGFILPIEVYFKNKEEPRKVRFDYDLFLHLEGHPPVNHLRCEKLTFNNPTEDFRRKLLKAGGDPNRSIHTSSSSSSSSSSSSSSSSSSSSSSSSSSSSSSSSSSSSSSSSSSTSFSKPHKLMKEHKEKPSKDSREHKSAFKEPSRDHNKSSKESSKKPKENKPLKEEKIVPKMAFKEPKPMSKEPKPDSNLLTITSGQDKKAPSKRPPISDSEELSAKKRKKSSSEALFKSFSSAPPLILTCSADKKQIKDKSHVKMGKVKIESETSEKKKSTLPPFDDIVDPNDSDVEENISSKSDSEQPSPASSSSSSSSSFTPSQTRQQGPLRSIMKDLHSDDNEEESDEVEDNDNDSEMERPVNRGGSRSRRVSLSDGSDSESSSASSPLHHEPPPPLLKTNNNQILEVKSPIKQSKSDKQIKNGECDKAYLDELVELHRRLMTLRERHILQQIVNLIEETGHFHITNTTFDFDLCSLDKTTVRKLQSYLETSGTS
GSIS activator = GLuc luminescence reporter in INS-1E cells, primary screen for activators of glucose-dependent secretion of insulin. INS-1E GLuc reporter insulin secretion, 2-3 h. hit rate 0.61% among 370,000. AID 743287. activation, % at 16.6 µM;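 active means lowest replicate activation of at least 40%, so every replicate reaches that level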
RAD52 inh = blocks human RAD52 DNA annealing | recombinant RAD52 DNA annealing, FRET fluorescence | inhibition, % at 18.7 µM | hit rate 0.46% among 360,000 | P43351 | AID 651710;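 active means every replicate showing at least 50% inhibition; inconclusive means mean inhibition at least 50% but not in every replicate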
DNA binder FP = binds DNA, flagging false RAD52 inhibitor hits. shares compounds with RAD52 inh. Salmon sperm DNA/acridine orange FP displacement, DNA binding. AC50, µM. hit rate 8% among 1,000;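 active means fitted half-maximal concentration for signal loss at or below twice the highest dose tested, in every separate run, actives reach about 64 µM in these data; inconclusive means runs disagree, or flat partial signal loss, or poor fit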
Large screens that a line does not name were inactive (follow-up assays come after a bar, where shown); ! = not confirmed by another sample. A selection: hits, their analogues and other compounds. The true share with any hit is near 1.5%.

NC(N)=Nc1nc(-c2ccccc2)c2ccccc2n1	RAD52 inh 64 | DNA binder FP inactive
C[C@@H]1CCCCO[C@H](CN(C)C(=O)Nc2ccc(C(F)(F)F)cc2)[C@H](C)CN([C@@H](C)CO)C(=O)c2cc(NC(=O)Nc3ccccc3)ccc2O1	none
CCOC(=O)c1c(NC(=O)C[n+]2ccc(Cc3ccccc3)cc2)sc(C)c1C	RAD52 inh 50.3 | DNA binder FP inactive
O=C(Nc1ccc(N2CCCC2)cc1)c1cccc(-c2cc3ccccc3oc2=O)c1	RAD52 inh 58 | DNA binder FP inactive
Nc1ncnc(N)c1N=Nc1ccccc1	none
Cc1ccsc1/C=C1\SC(=S)N(CC2CCCO2)C1=O (stereo not given)	none
CCC(=O)N1CC2(CN(Cc3ccc(F)cc3)C2)c2c(n(C)c3cc(OC)ccc23)[C@H]1CO	none
COc1ccccc1N(Cc1ccccc1)S(=O)(=O)c1cccc(C(=O)NC2CC(C)(C)NC(C)(C)C2)c1	RAD52 inh 57 | DNA binder FP inactive
CN(C)CCCn1c(SCC(=O)N2c3ccccc3Sc3ccccc32)nc2ccccc2c1=O	MLL AF4-AF9 inh inconclusive, RAD52 inh 69 | DNA binder FP inactive
CCN(CC)CCn1c2ccccc2c2nc3ccccc3nc21	RAD52 inh 89 | DNA binder FP inactive
CC(=O)Nc1cccc(-c2cc(N3CCN(CCO)CC3)n3nccc3n2)c1	RAD52 inh 57 | DNA binder FP inactive
COc1cccc(OCC(O)CN2CCN(CCN3C(=O)c4cccc5cccc(c45)C3=O)CC2)c1 (stereo not given)	RAD52 inh 91 | DNA binder FP inconclusive
OCCN1CCN(c2cc(-c3ccc(CO)cc3)nc3ccnn23)CC1	none (no result: GSIS activator)
Cc1ccc(-c2ccc3c(c2)O[C@@H](CN(C)Cc2ccccc2)[C@@H](C)CN([C@@H](C)CO)S3(=O)=O)cc1	none
CC(=O)N1CCN(c2ccc(N)cc2)CC1	RAD52 inh 58 (no result: GSIS activator) | DNA binder FP inactive
Cc1ccc(S(=O)(=O)Nc2ccc3c(c2)C(=O)N([C@@H](C)CO)C[C@H](C)[C@@H](CN(C)C(=O)C2CCCCC2)OCCCC[C@@H](C)O3)cc1	none
CO[C@@H]1CN(C)C(=O)c2ccc(NC(=O)C3CCOCC3)cc2OC[C@@H](C)N(S(=O)(=O)c2ccc(C)cc2)C[C@H]1C	none
CN(C)CCCNc1nc(-c2ccccc2)nc2ccccc12	none
OCCOCCOc1ccccc1OCCOCCO	none
CCN1CCN(Cc2ccc(NC(=O)c3cc(NC(=O)c4cnnc5ccccc45)cc(OC)c3)cc2C(F)(F)F)CC1	RAD52 inh 70! | DNA binder FP inactive
C#CCOCCOCCOCCNc1nc(N2CCN(C(=O)[C@H](CCCCN)n3cc([C@@H](N)C(C)CC)nn3)CC2)nc(N2CCN(C(=O)[C@H](Cc3ccc(O)cc3)n3cc([C@@H](N)CC(C)C)nn3)CC2)n1 (stereo not given in full)	MLL AF4-AF9 inh 30, RAD52 inh 92 | DNA binder FP inactive
NCC[C@H](O)C(=O)N[C@@H]1C[C@H](N)[C@@H](O[C@H]2O[C@H](CN)[C@@H](O)[C@H](O)[C@H]2O)[C@H](O)[C@H]1O[C@H]1O[C@H](CO)[C@@H](O)[C@H](N)[C@H]1O	MLL AF4-AF9 inh 62, RAD52 inh 57 (no result: GSIS activator) | DNA binder FP inactive
C[C@H](CO)N1C[C@H](C)[C@@H](CN(C)C(=O)c2ccc(F)cc2)OCc2ccccc2-c2c(n(C)c3ccccc23)C1=O	none (no result: ERAP1 inh, S100A4 inh HTS, MLL AF4-AF9 inh, RAD52 inh)
C/C=C/c1ccc([C@H]2[C@@H](CO)N(CC3CCCCC3)[C@@H]2CNC(C)C)cc1	none
CC(NC(=O)CCc1ccccc1)c1ccc2c(c1)OCO2 (stereo not given)	RAD52 inh 108 | DNA binder FP inactive
CN1CCN(CCCN2c3ccccc3Sc3ccc(C(F)(F)F)cc32)CC1	MLL AF4-AF9 inh 27!, RAD52 inh 50! | DNA binder FP inactive
C[C@H](CO)N1C[C@H](C)[C@@H](CN(C)C(=O)C2CCOCC2)Oc2ncc(C#CC(C)(C)O)cc2C1=O	none
CN(C)CCCNc1c2ccccc2nc2ccccc12	RAD52 inh 86.7 | DNA binder FP 9.35µM
COc1ccc(C(=O)NCCN(C)C)c2nc3ccccc3cc12	RAD52 inh 91 | DNA binder FP 25µM
N#Cc1cc(-c2ccccc2)nc(Oc2ccc(Cl)cc2)n1	none (no result: ERAP1 inh, S100A4 inh HTS, MLL AF4-AF9 inh, RAD52 inh)
C[C@@H]1CN([C@H](C)CO)C(=O)CCCn2nncc2CO[C@@H]1CN(C)C(=O)Nc1ccc(N2CCN(C)CC2)cc1	none
c1ccc2c(NCCCN3CCOCC3)c3ccccc3nc2c1	RAD52 inh 93.3 | DNA binder FP 33.2µM
COc1ccc(S(=O)(=O)Nc2ccc3c(c2)C(=O)N([C@@H](C)CO)C[C@H](C)[C@H](CN(C)Cc2ccc(C(=O)Nc4ccccc4N)cc2)O3)cc1	none
O=C(C[C@@H]1CC[C@@H](NS(=O)(=O)c2ccc(F)cc2)[C@@H](CO)O1)NC1CCCCC1	none
C[C@@H]1CN([C@@H](C)CO)C(=O)Cc2cc(NS(C)(=O)=O)ccc2O[C@H]1CN(C)C(=O)Nc1ccc2c(c1)OCO2	none
CCC(=O)Nc1ccc2c(c1)C(=O)N(C)[C@H]1CC[C@H](CC(=O)NCCc3ccncc3)O[C@@H]1CO2	none (no result: ERAP1 inh, S100A4 inh HTS, MLL AF4-AF9 inh, RAD52 inh)
CCCNC(=O)C1(C)CCN(C(=O)c2cccc(Cl)c2)C1 (stereo not given)	none (no result: GSIS activator)
C[C@H]1CCCCO[C@H](CN(C)S(=O)(=O)c2ccc(F)cc2)[C@@H](C)CN([C@@H](C)CO)C(=O)c2cc(NC(=O)Cc3ccccc3)ccc2O1	none (no result: ERAP1 inh, S100A4 inh HTS, MLL AF4-AF9 inh, RAD52 inh)
COc1cccc(-c2cnc3c(c2)C(=O)N([C@@H](C)CO)C[C@H](C)[C@H](CN(C)Cc2ccncc2)O3)c1	none
CCN1CCN(CCCNC(=O)C2CCN(c3nnc(-n4cccc4)s3)CC2)CC1	none
CCOC(=O)c1ccc2c(c1)n(CC)c(C)[n+]2CC	none
COc1cc(-c2cnc3c(NC=O)cc(-c4ccc(N5CCN(C)CC5)cc4)cn23)cc(OC)c1OC	RAD52 inh 70 | DNA binder FP inactive
C[C@H]1CN([C@@H](C)CO)S(=O)(=O)c2ccc(-c3ccc(F)cc3)cc2O[C@H]1CN(C)C(=O)Nc1ccc(F)cc1	none (no result: ERAP1 inh, S100A4 inh HTS, MLL AF4-AF9 inh, RAD52 inh)
Cc1ccc(S(=O)(=O)N(C)C[C@@H]2OCCCC[C@H](C)Oc3ccc(NC(=O)Nc4cccc5ccccc45)cc3C(=O)N([C@@H](C)CO)C[C@H]2C)cc1	none
C[C@@H]1NC(=O)[C@H](CCCN=C(N)N)NC(=O)c2cc([N+](=O)[O-])cc(I)c2NCCC[C@@H](C(N)=O)NC1=O	RAD52 inh 86 | DNA binder FP inactive
COc1ccccc1CNC(=O)C[C@H]1CC[C@@H](NC(C)=O)[C@@H](CO)O1	none
CC(C)CCNCC(O)CON=C1c2ccccc2-c2ccccc21 (stereo not given)	MLL AF4-AF9 inh 27, RAD52 inh 66 | DNA binder FP inactive
COc1ccc(-c2[nH]ncc2CN2CCN(c3ccccn3)CC2)c(OC)c1	none
C[C@@H]1CN([C@H](C)CO)S(=O)(=O)c2ccc(-c3ccc(F)cc3)cc2O[C@H]1CN(C)C(=O)C1CC1	none (no result: ERAP1 inh, S100A4 inh HTS, MLL AF4-AF9 inh, RAD52 inh)
CCCC(=O)N/C(N)=N/c1nc(C)c2ccccc2n1	none (no result: MLL AF4-AF9 inh)
COc1cc(CNC(C)c2ccccc2)cc(Br)c1OCc1ccc(F)cc1 (stereo not given)	RAD52 inh 54 | DNA binder FP inactive
CN(C)CCOC(=O)c1ccc2[nH]c3c(c2c1)CSCC3	RAD52 inh 99 | DNA binder FP inactive
COc1ccc([C@@H]2CC=CC[C@H](C)Oc3ccccc3C(=O)N(C)[C@@H](C)C(=O)N2)c(OC)c1 (mixture of isomers)	none (no result: ERAP1 inh, S100A4 inh HTS, MLL AF4-AF9 inh, RAD52 inh)
C[C@H]1CCCCO[C@@H](CN(C)C(=O)Nc2ccc3c(c2)OCO3)[C@@H](C)CN([C@@H](C)CO)C(=O)c2cc(NC(=O)NC3CCCCC3)ccc2O1	none (no result: ERAP1 inh, S100A4 inh HTS, MLL AF4-AF9 inh, RAD52 inh)
Cc1cc(N2CCN(C)CC2)nc2ccc(NC(=S)NCCCN3CCc4ccccc4C3)cc12	RAD52 inh 100 (no result: ERAP1 inh) | DNA binder FP inactive
